Assay results: ChEMBL document CHEMBL4371044, “Celastrol Promotes Weight Loss in Diet-Induced Obesity by Inhibiting the Protein Tyrosine Phosphatases PTP1B and TCPTP in the Hypothalamus” (J Med Chem, 2018)
Calls of active or inactive are those of the source. The calls are words filed in the database; no cut-off is given here.

How the values were obtained:
[1] = biological target: T1, Tyrosine-protein phosphatase non-receptor type 2 (Homo sapiens) (UniProt P17706); test: (§1) Inhibition of human N-terminal His6-tagged TCPTP catalytic domain (1 to 336 residues) expressed in Escherichia coli strain Rosetta2 (DE3) using DiFMUP as substrate preincubated for 10 mins followed by substrate addition and measured after 10 mins in presence of 0.05% Tween20 by fluorescence assay
T1 sequence (whole entry): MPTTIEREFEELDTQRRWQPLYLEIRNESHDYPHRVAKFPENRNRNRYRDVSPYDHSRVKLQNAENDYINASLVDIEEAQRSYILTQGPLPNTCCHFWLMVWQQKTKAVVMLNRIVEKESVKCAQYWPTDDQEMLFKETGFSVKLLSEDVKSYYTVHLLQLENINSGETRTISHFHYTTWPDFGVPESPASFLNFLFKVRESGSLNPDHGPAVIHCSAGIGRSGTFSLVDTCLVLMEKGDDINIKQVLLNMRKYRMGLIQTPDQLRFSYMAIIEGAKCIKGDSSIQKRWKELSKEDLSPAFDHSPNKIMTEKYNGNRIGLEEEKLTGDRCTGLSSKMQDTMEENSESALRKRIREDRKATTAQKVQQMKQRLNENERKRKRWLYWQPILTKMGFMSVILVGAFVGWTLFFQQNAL
How it was run: (§2)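 DiFMUP IC50 assay (1 nM enzyme, 10 min preincubation, substrate at Km, 37 °C, ex 358/em 455 nm), repeated as an aggregation check under three altered conditions: 10-fold enzyme (10 nM), 0.05% Tween 20, or 0.1 mg/mL BSA in buffer.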

[2] = biological target: T2, Tyrosine-protein phosphatase non-receptor type 1 (Homo sapiens) (UniProt P18031); test: as §1, with “PTP1B” for “TCPTP”, “393” for “336”, “10 fold higher enzyme concentration” for “0.05% Tween20”; how it was run: as §2
T2 sequence (whole entry): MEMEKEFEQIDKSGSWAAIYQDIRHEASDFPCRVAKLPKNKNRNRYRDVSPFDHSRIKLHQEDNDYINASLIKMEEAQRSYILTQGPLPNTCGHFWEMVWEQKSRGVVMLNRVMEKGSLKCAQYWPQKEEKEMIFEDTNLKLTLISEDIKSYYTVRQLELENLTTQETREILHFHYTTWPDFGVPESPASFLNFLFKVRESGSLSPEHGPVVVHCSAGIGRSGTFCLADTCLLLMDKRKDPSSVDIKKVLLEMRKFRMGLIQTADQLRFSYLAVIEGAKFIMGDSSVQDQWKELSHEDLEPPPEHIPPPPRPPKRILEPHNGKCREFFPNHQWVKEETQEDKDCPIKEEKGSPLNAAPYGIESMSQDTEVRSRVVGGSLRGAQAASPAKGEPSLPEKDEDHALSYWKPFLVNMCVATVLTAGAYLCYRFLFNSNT

[3] = biological target: T1, Tyrosine-protein phosphatase non-receptor type 2 (Homo sapiens); test: as §1, with “Non competitive inhibition” for “Inhibition”, “mins” for “mins in presence of 0.05% Tween20”, “assay Michaelis-Menten plot analysis” for “assay”
[4] = biological target: T3, Tyrosine-protein phosphatase non-receptor type 11 (Homo sapiens, UniProt Q06124); test: Inhibition of human SHP2 (246 to 527 residues) expressed in Escherichia coli strain BL21(DE3) using DiFMUP as substrate preincubated for 10 mins followed by substrate addition and measured after 10 mins by fluorescence assay
T3 sequence (Q06124 whole entry): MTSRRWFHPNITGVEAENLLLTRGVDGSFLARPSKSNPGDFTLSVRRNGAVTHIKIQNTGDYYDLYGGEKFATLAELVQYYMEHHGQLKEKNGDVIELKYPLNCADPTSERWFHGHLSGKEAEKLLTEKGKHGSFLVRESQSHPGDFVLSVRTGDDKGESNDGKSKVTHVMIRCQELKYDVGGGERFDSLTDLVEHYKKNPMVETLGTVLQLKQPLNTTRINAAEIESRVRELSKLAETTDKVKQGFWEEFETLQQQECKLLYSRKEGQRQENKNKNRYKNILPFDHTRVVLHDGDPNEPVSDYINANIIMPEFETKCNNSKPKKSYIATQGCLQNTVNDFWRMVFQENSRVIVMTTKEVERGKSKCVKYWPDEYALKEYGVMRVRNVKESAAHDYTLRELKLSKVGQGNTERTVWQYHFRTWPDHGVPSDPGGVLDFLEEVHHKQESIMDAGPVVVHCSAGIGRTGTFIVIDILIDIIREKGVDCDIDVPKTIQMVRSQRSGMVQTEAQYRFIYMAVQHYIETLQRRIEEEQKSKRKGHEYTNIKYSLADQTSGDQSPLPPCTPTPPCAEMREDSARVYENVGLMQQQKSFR
How it was run: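 Selectivity panel on enzymes expressed in E. coli BL21(DE3), purified by nickel affinity then size exclusion. DiFMUP fluorescence assay run as for PTP1B/TCPTP, with per-enzyme conditions in a supplementary table; nonlinear regression for IC50; three independent experiments.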

[5] = biological target: T2, Tyrosine-protein phosphatase non-receptor type 1 (Homo sapiens); test: Covalent binding to human N-terminal His6-tagged PTP1B catalytic domain (1 to 298 residues) expressed in Escherichia coli strain Rosetta2 (DE3) by mass spectrometry
How it was run: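 PTP1B at 2 mg/mL incubated 30 min with or without compound (1:5, 2% DMSO) in 50 mM Tris-HCl pH 7.5, 75 mM NaCl; C4 ZipTip cleanup; MALDI-TOF in CHCA matrix.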

[6] = biological target: T4, Tyrosine-protein phosphatase non-receptor type 2 (Homo sapiens, UniProt P17706); test: Inhibition of human N-terminal His6-tagged TCPTP catalytic domain (1 to 296 residues) expressed in Escherichia coli strain Rosetta2 (DE3) using DiFMUP as substrate preincubated for 10 mins followed by substrate addition and measured after 10 mins by fluorescence assay
T4 sequence (P17706 whole entry): T1 sequence (whole entry)
How it was run: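 Tag-cleaved, SEC-purified enzyme at 1 nM, preincubated 10 min with compound at 15 concentrations from 0–500 μM (5% DMSO final) in 25 mM Bis-Tris propane pH 7.5, 50 mM NaCl, 2 mM EDTA. DiFMUP added at each construct's Km (10, 7, 10, 9 μM for PTP1B1−298, PTP1B1−393, TCPTP1−296, TCPTP1−336). Read ex 358/em 455 nm continuously 10 min at 37 °C; triplicate; log(inhibitor)-response fit.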

## CC1=C(O)C(=O)C=C2C1=CC=C1[C@@]2(C)CC[C@@]2(C)[C@@H]3C[C@](C)(C(=O)O)CC[C@]3(C)CC[C@]12C [CELASTROL]
[1]
  inhibition: Active
[2]
  inhibition: Active
[3]
  inhibition: Active
[4]
  IC50: 4.1 µM
[5]
  Activity: inactive
[6]
  IC50: 23 µM
